One block for each molecule: values may come before it. Calls of active or inactive are those of the source. The rule behind the calls is not given here.
What was measured:
[1] = biological target: Phosphatidylinositol 4,5-bisphosphate 3-kinase catalytic subunit alpha isoform (Homo sapiens, UniProt P42336); assay: Inhibition of PI3Kalpha (unknown origin) using PIP2 as substrate preincubated for 15 mins followed by substrate addition and measured after 1 hr in presence of ATP by HTRF assay
[2] = Inhibition of Akt phosphorylation at S473 residue (unknown origin) by cell based analysis; conditions: Homo sapiens
[3] = Dose normalized AUC in rat at 2.1 mg/kg, po measured upto 24 hrs by HPLC/MS/MS analysis; type: ADME, organism-based; conditions: in vivo
[4] = biological target: Cytochrome P450 2D6 (Homo sapiens, UniProt P10635); assay: Inhibition of CYP2D6 (unknown origin)
Cytochrome P450 2D6, sequence (P10635 whole entry): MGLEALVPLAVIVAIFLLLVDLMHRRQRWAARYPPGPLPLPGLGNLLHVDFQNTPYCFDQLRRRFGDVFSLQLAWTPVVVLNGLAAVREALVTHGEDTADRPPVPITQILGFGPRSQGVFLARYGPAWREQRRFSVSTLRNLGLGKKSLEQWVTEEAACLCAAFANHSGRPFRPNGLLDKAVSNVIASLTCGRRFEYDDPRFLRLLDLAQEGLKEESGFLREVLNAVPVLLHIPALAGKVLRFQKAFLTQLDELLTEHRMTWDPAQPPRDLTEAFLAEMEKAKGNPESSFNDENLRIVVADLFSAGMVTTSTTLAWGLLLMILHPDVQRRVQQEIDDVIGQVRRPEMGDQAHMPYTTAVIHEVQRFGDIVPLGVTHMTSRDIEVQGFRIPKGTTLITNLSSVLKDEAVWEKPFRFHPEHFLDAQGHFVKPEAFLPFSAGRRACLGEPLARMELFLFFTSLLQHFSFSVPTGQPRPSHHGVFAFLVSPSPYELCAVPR

[5] = Half life in mouse at 0.6 mg/kg, iv by HPLC/MS/MS analysis; type: ADME, organism-based; conditions: in vivo
[6] = species on record: Homo sapiens; assay: Inhibition of p70S6K (unknown origin)
[7] = Volume of distribution at steady state in dog at 0.1 mg/kg, iv by HPLC/MS/MS analysis; type: ADME, organism-based, Canis lupus familiaris; conditions: in vivo, read-out: Vdss
[8] = Clearance in monkey at 0.1 mg/kg, iv by HPLC/MS/MS analysis; type: ADME, organism-based, Macaca mulatta; conditions: rhesus monkey, in vivo
[9] = tested on: BT-474; assay: Antitumor activity against human BT-474 cells xenografted in mouse assessed as decrease in pAKT level at 300 microg/kg, po measured after 6 hrs; type: functional; set-up: scale not given: the % may be the effect or the level left; conditions: dose 300 µg/kg
Procedure, shortened: (§1)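 Mice bearing BT474 human tumour xenografts got one oral dose of 300 μg/kg. Tumour pAKT was read as the pAKT/total AKT ratio and compared with control. Sampling ran over a 24 h time course.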

[10] = biological target: Cytochrome P450 2C19 (Homo sapiens, UniProt P33261); assay: Inhibition of CYP2C19 (unknown origin)
Cytochrome P450 2C19, sequence (P33261 whole entry): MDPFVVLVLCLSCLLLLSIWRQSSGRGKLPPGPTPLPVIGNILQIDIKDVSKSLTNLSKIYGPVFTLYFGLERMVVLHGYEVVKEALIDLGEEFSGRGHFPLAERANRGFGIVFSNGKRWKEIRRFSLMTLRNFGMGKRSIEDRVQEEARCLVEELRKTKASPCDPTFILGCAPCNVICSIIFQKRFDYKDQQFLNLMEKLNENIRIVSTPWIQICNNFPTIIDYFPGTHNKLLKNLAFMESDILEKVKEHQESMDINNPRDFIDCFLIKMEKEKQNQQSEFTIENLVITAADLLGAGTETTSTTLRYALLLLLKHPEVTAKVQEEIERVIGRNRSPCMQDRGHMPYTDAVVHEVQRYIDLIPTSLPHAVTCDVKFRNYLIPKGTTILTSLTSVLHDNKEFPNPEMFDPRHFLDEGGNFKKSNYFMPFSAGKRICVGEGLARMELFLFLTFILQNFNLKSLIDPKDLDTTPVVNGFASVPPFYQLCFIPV

[11] = Inhibition of Akt phosphorylation at S473 residue in human T47D cells by cell based assay
Procedure, shortened: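 Cellular mechanistic assay in T47D and BT474 cancer cells measuring loss of intracellular AKT phosphorylation at S473.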

[12] = tested on: T47D; assay: Antiproliferative activity against human T47D cells assessed as inhibition of cell growth measured after 72 hrs by CellTiter-Glo assay; type: functional, cell-based
[13] = Half life in monkey at 0.1 mg/kg, iv by HPLC/MS/MS analysis; type: ADME, organism-based, Macaca mulatta; conditions: rhesus monkey, in vivo
[14] = tested on: BT-474; assay: Antitumor activity against human BT-474 cells xenografted in mouse assessed as decrease in pAKT level at 300 microg/kg, po measured after 4 hrs; type: functional; set-up: scale not given: the % may be the effect or the level left; conditions: dose 300 µg/kg; procedure, shortened: as §1
[15] = biological target: DNA-dependent protein kinase catalytic subunit (Homo sapiens, UniProt P78527); assay: Inhibition of DNA-PK (unknown origin)
[16] = Oral bioavailability in monkey at 0.6 mg/kg by HPLC/MS/MS analysis; type: ADME, organism-based, Macaca mulatta; conditions: rhesus monkey, in vivo
[17] = tested on: BT-474; assay: Antiproliferative activity against human BT-474 cells assessed as inhibition of cell growth measured after 72 hrs by CellTiter-Glo assay; type: functional, cell-based; conditions: BT-474, 72 h
[18] = Dose normalized AUC in dog at 0.5 mg/kg, po by HPLC/MS/MS analysis; type: ADME, organism-based, Canis lupus familiaris; conditions: in vivo
[19] = Clearance in rat at 0.4 mg/kg, iv by HPLC/MS/MS analysis; type: ADME, organism-based; conditions: in vivo
[20] = biological target: Cytochrome P450 2C9 (Homo sapiens, UniProt P11712); assay: Inhibition of CYP2C9 (unknown origin)
Cytochrome P450 2C9, sequence (P11712 whole entry): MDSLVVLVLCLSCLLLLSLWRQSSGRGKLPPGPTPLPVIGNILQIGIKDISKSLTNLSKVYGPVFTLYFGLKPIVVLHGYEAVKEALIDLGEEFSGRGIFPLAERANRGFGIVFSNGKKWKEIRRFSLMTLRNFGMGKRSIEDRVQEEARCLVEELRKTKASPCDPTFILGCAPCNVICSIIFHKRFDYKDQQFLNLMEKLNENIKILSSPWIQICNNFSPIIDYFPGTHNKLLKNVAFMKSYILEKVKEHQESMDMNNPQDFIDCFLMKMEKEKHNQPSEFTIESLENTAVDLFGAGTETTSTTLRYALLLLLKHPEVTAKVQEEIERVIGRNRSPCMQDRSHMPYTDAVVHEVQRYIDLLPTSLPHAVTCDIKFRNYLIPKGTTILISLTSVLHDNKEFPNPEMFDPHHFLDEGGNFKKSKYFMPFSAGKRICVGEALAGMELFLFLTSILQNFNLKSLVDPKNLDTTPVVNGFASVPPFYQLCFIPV

[21] = Volume of distribution at steady state in rat at 0.4 mg/kg, iv by HPLC/MS/MS analysis; type: ADME, organism-based; conditions: in vivo, read-out: Vdss
[22] = tested on: BT-474; assay: Antitumor activity against human BT-474 cells xenografted in mouse assessed as decrease in pAKT level at 300 microg/kg, po measured after 10 hrs; type: functional; set-up: scale not given: the % may be the effect or the level left; conditions: dose 300 µg/kg; procedure, shortened: as §1
[23] = Half life in dog at 0.1 mg/kg, iv by HPLC/MS/MS analysis; type: ADME, organism-based, Canis lupus familiaris; conditions: in vivo
[24] = Clearance in mouse at 0.6 mg/kg, iv by HPLC/MS/MS analysis; type: ADME, organism-based; conditions: in vivo
[25] = Oral bioavailability in dog at 0.5 mg/kg by HPLC/MS/MS analysis; type: ADME, organism-based, Canis lupus familiaris; conditions: in vivo
[26] = Dose normalized AUC in monkey at 0.6 mg/kg, po by HPLC/MS/MS analysis; type: ADME, organism-based, Macaca mulatta; conditions: rhesus monkey, in vivo
[27] = Oral bioavailability in rat at 2.1 mg/kg by HPLC/MS/MS analysis; type: ADME, organism-based; conditions: in vivo
[28] = tested on: T47D; assay: Induction of cell cycle arrest in human T47D cells assessed as accumulation in G1 phase; type: functional, cell-based
[29] = biological target: Cytochrome P450 3A4 (Homo sapiens, UniProt P08684); assay: Inhibition of CYP3A4 (unknown origin)
Cytochrome P450 3A4, sequence (P08684 whole entry): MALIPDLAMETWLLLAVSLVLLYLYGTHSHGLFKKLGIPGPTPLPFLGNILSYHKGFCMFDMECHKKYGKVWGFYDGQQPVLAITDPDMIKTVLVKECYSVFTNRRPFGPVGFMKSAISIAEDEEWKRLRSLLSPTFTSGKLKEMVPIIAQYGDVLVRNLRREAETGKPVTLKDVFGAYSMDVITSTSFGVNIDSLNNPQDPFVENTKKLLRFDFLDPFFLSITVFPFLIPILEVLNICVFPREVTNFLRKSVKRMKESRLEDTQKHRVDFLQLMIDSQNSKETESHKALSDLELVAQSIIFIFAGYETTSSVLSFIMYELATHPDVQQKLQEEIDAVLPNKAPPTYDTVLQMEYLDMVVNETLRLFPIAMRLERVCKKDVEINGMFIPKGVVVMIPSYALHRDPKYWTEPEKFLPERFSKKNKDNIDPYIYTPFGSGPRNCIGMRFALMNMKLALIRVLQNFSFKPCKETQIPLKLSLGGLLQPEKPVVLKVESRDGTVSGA

[30] = biological target: T1, Cytochrome P450 1A2 (Homo sapiens, UniProt P05177); assay: Inhibition of CYP1A2 (unknown origin)
T1 sequence (P05177 whole entry): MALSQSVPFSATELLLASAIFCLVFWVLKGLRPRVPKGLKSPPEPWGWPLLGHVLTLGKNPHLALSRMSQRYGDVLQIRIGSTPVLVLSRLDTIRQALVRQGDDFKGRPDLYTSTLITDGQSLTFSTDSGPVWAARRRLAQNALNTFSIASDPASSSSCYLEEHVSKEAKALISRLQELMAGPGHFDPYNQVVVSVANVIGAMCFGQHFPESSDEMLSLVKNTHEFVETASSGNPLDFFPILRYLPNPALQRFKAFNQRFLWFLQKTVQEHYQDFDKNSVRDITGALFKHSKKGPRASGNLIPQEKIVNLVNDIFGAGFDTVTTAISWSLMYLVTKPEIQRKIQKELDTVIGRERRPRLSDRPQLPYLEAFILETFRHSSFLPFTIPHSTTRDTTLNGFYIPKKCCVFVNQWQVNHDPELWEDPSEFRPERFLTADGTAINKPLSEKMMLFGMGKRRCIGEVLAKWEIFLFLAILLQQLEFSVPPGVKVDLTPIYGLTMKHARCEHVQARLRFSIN

[31] = Toxicity in mouse xenografted with human BT-474 cells assessed as tolerability at 3 mg/kg, po administered 5 times a week for 3 weeks; type: organism-based; conditions: in vivo, 504 h
[32] = Clearance in dog at 0.1 mg/kg, iv by HPLC/MS/MS analysis; type: ADME, organism-based, Canis lupus familiaris; conditions: in vivo
[33] = species on record: Homo sapiens; assay: Inhibition of Akt phosphorylation at T308 residue (unknown origin) by cell based analysis
[34] = tested on: BT-474; assay: Antitumor activity against human BT-474 cells xenografted in mouse assessed as decrease in pAKT level at 300 microg/kg, po measured after 2 hrs; type: functional; set-up: scale not given: the % may be the effect or the level left; conditions: dose 300 µg/kg; procedure, shortened: as §1
[35] = tested on: BT-474; assay: Induction of cell cycle arrest in human BT-474 cells assessed as accumulation in G1 phase; type: functional, cell-based
[36] = tested on: BT-474; assay: Antitumor activity against human BT-474 cells xenografted in mouse assessed as decrease in pAKT level at 300 microg/kg, po measured after 1 hr; type: functional; set-up: scale not given: the % may be the effect or the level left; conditions: dose 300 µg/kg; procedure, shortened: as §1
[37] = Volume of distribution at steady state in monkey at 0.1 mg/kg, iv by HPLC/MS/MS analysis; type: ADME, organism-based, Macaca mulatta; conditions: rhesus monkey, in vivo, read-out: Vdss
[38] = Dose normalized AUC in mouse at 2.6 mg/kg, po by HPLC/MS/MS analysis; type: ADME, organism-based; conditions: in vivo
[39] = Oral bioavailability in mouse at 2.6 mg/kg by HPLC/MS/MS analysis; type: ADME, organism-based; conditions: in vivo
[40] = Volume of distribution at steady state in mouse at 0.6 mg/kg, iv by HPLC/MS/MS analysis; type: ADME, organism-based; conditions: in vivo, read-out: Vdss
[41] = tested on: BT-474; assay: Antitumor activity against human BT-474 cells xenografted in po dosed mouse assessed as tumor growth inhibition administered 5 times a week for 3 weeks; type: functional, organism-based; conditions: dose 0.3-3 mg/kg
[42] = Half life in rat at 0.4 mg/kg, iv by HPLC/MS/MS analysis; type: ADME, organism-based; conditions: in vivo
[43] = Aqueous solubility of compound; type: physicochemical; conditions: buffer

Phosphatidylinositol 4,5-bisphosphate 3-kinase catalytic subunit alpha isoform, sequence (P42336 whole entry, canonical isoform): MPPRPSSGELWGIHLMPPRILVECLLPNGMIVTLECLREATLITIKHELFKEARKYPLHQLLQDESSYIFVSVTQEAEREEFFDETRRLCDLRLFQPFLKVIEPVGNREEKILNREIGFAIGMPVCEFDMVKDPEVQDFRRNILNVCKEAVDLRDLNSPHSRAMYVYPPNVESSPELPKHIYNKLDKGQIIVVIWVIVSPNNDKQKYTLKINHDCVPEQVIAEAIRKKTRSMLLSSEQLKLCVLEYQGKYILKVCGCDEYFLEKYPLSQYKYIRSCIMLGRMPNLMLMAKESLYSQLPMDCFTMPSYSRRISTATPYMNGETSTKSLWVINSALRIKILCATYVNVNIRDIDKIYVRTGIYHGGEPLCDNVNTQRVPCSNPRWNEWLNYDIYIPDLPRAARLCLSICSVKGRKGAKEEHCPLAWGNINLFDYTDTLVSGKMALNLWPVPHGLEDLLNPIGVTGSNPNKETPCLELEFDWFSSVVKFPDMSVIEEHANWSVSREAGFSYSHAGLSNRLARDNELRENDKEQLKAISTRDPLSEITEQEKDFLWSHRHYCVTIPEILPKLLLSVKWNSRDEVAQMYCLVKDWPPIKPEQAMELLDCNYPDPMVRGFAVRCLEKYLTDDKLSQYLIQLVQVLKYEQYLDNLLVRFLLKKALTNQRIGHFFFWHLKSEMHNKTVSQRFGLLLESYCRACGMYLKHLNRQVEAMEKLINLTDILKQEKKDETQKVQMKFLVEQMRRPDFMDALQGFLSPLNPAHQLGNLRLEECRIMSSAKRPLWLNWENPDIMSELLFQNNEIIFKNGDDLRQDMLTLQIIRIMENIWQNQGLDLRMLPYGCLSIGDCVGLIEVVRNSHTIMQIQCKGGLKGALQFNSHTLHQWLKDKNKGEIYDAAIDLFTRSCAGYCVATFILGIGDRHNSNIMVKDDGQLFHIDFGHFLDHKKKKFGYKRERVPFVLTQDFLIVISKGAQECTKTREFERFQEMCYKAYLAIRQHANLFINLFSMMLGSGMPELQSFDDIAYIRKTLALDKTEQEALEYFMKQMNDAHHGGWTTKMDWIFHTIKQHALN

SMILES: c1ccc(-c2ccc3nccc(-c4ccncc4)c3c2)cc1
IC50 [1]: 1800 nM
IC50 [2]: 8080 nM

SMILES: O=S(=O)(Nc1cncc(-c2ccc3nccc(-c4ccncc4)c3c2)c1)c1ccc(F)cc1F
IC50 [1]: 0.1 nM
IC50 [2]: 7 nM
AUC/dose [3]: 1100 ng·h/mL/mg/kg

SMILES: Nc1ncc(-c2ccc3nccc(-c4ccncc4)c3c2)cc1S(=O)(=O)Nc1ccc(F)cc1F
IC50 [1]: 1 nM
IC50 [2]: 63 nM
AUC/dose [3]: 250 ng·h/mL/mg/kg

SMILES: COc1ncc(-c2ccc3nccc(-c4ccnnc4)c3c2)cc1NS(=O)(=O)c1ccc(F)cc1F [OMIPALISIB]
IC50 [4]: > 25000 nM
half-life [5]: 2.1 h
inhibition [6]: Active
Vd [7]: 0.7 L/kg
clearance [8]: 3.6 mL/min/kg
Activity [9]: 47%
IC50 [10]: > 25000 nM
IC50 [11]: 0.41 nM
IC50 [12]: 3 nM
half-life [13]: 3.5 h
Activity [14]: 79%
IC50 [15]: 0.28 nM
bioavailability [16]: 49%
IC50 [17]: 2.4 nM
AUC/dose [18]: 2400 ng·h/mL/mg/kg
clearance [19]: 2.3 mL/min/kg
IC50 [20]: > 25000 nM
Vd [21]: 1.1 L/kg
Activity [22]: 46%
half-life [23]: 1.3 h
clearance [24]: 10 mL/min/kg
bioavailability [25]: 80%
AUC/dose [26]: 2300 ng·h/mL/mg/kg
bioavailability [27]: 81%
Activity [28]: Active
IC50 [29]: > 25000 nM
IC50 [30]: > 25000 nM
Activity [31]: Non-Toxic
clearance [32]: 5.8 mL/min/kg
inhibition [33]: Active
Activity [34]: 93%
Activity [35]: Active
Activity [36]: 98%
Vd [37]: 0.8 L/kg
AUC/dose [3]: 6100 ng·h/mL/mg/kg
AUC/dose [38]: 1100 ng·h/mL/mg/kg
bioavailability [39]: 100%
Vd [40]: 1 L/kg
Activity [41]: Dose-Dependent Effect
half-life [42]: 6.2 h

SMILES: c1cc(-c2ccnc3ccc(-c4ccc5[nH]ncc5c4)cc23)ccn1
IC50 [1]: 73 nM
IC50 [2]: 2700 nM

SMILES: c1cncc(-c2ccc3nccc(-c4ccncc4)c3c2)c1
IC50 [1]: 260 nM
IC50 [2]: > 29300 nM

Continued by falling IC50 [1], values first:

IC50 [1]: 10 nM
IC50 [2]: 49 nM
solubility [43]: Soluble
SMILES: Nc1ncc(-c2ccc3nccc(-c4ccncc4)c3c2)cc1S(N)(=O)=O

IC50 [1]: 7 nM
IC50 [2]: 76 nM
solubility [43]: Insoluble
SMILES: c1cc(-c2ccnc3ccc(-c4cnc5[nH]ncc5c4)cc23)ccn1

IC50 [1]: 2 nM
IC50 [2]: 40 nM
SMILES: O=C1NC(=O)/C(=C/c2ccc3nccc(-c4ccncc4)c3c2)S1 [GSK-1059615]

IC50 [1]: 1 nM
IC50 [2]: 45 nM
AUC/dose [3]: 920 ng·h/mL/mg/kg
SMILES: O=S(=O)(Nc1ccc(F)cc1F)c1cncc(-c2ccc3nccc(-c4ccncc4)c3c2)c1
